Experimental data reported in the RNAGym collection of RNA variant scans (doi:10.1002/anie.201605470).

B1: Osa-1-4 twister ribozyme (parent)
chain: CCGCCUAACACUGCCAAUGCCGGUCCCAAGCCCGGAUAAAAGUGGAGGGGGCGG

Variants of: B1
Test: self-cleavage, relative activity (ratio to wild type); higher = more cleavage; co-transcriptional
How it was run: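 Relative activity is the fraction cleaved divided by that of the wild-type ribozyme. The library came from a DNA template for a 54-nucleotide Oryza sativa twister ribozyme, doped at the 48 positions downstream of the cleavage site with 97 % wild-type base and 1 % of each other base. After 2 h of in vitro transcription at 37 °C with co-transcriptional self-cleavage, the RNA was reverse-transcribed with a template-switching oligonucleotide, amplified by PCR and deep-sequenced, and reads with or without upstream sequence gave the cleavage status.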

In order of falling self-cleavage:
1. CCGCCUAACACUGCCAAUGCCGGUCCCAAGCCCGGAUGAAUGUGGAGGGGGCGG [A38G A41U]  1.01
2. CCGCCUAACACUGCCAACGCCGGUCCCAAGCCCGGAUCAAAGUGGAGGGGGCGG [A38C U18C]  0.99
3. CCGCCUAACACUGCCAAAGCCGGUCCCAAGCCCGGAUCAAAGUGGAGGGGGCGG [A38C U18A]  0.98
4. CCGCCUAACACUGCCAAUGCCGGUCCCAAGCCCGGAUGAACGUGGAGGGGGCGG [A38G A41C]  0.98
5. CCGCCUAACACUGCCAAUGUCGGUCCCAAGCCCGGAUGAAAGUGGAGGGGGCGG [A38G C20U]  0.98
6. CCGCCUAACACUGCCAAUGCCGGUCCCAAGCCCGGAUCAAAGUGGAGGGGGCGA [A38C G54A]  0.96
7. CCGCCUAACACUGCCAAUGCCGGUCCCAAGCCCGGAUCAAAGUGGAGGGGGCGU [A38C G54U]  0.94
8. CCGCCUAACACUGCCAAUGCCGGUCCCAAGCCCGGAUCAAAGUGGAGGGGGCGC [A38C G54C]  0.93
9. CCGCCUAACACAGCCAAUGCCGGUCCCAAGCCCGGAUCAAAGUGGAGGGGGCGG [A38C U12A]  0.92
10. CCGCCUAACACUGCCAAUGACGGUCCCAAGCCCGGAUGAAAGUGGAGGGGGCGG [A38G C20A]  0.9
11. CCGCCUAAGACUGCCAAUGCCGGUCCCAAGCCCGGAUGAAAGUGGAGGGGGCGG [A38G C9G]  0.88
12. CCGCCUAACACUGCCAAUGCCGGUCCCAAGCCCGGAUCAAAGAGGAGGGGGCGG [A38C U43A]  0.88
13. CCGCCUAACACUGCCAAGGCCGGUCCCAAGCCCGGAUCAAAGUGGAGGGGGCGG [A38C U18G]  0.81
14. CCGCCUAACACUGCCAAUGCCGGUCCCAAGCCCGGAUGAAGGUGGAGGGGGCGG [A38G A41G]  0.75
15. CCGCCUAACACUGCCAAUGCCGGUCCCAAGUCCGGAUGAAAGUGGAGGGGGCGG [A38G C31U]  0.73
16. CCGCCUAAUACUGCCAAUGCCGGUCCCAAGCCCGGAUGAAAGUGGAGGGGGCGG [A38G C9U]  0.7
17. CCGCCUAACACUGCCAAUGCCGGUCCCAAGCCCGGAUCAAAGUGGAGGGGACGG [A38C G51A]  0.69
18. CCGCCUAACACUGCUAAUGCCGGUCCCAAGCCCGGAUGAAAGUGGAGGGGGCGG [A38G C15U]  0.47
19. CCGCCUAAAACUGCCAAUGCCGGUCCCAAGCCCGGAUGAAAGUGGAGGGGGCGG [A38G C9A]  0.45
20. CCGCCUAACACUGCCAAUGCCGGUCCCAAGCCCGGAUCAAAGCGGAGGGGGCGG [A38C U43C]  0.38
21. CCGCCUAACACCGCCAAUGCCGGUCCCAAGCCCGGAUCAAAGUGGAGGGGGCGG [A38C U12C]  0.38
22. CCGCCUAACACUGCCAAUGCCGGUCCCAAGCCCGGAUCAAAGUGGAGGGGUCGG [A38C G51U]  0.37
23. CCGCCUAACACUGCGAAUGCCGGUCCCAAGCCCGGAUGAAAGUGGAGGGGGCGG [A38G C15G]  0.35
24. CCGCCUAACACUGCCAAUGCCGGUCCCAAGCCCGGAUCAAAGGGGAGGGGGCGG [A38C U43G]  0.34
25. CCGCCUAACACUGCAAAUGCCGGUCCCAAGCCCGGAUGAAAGUGGAGGGGGCGG [A38G C15A]  0.33
26. CCGCCUGACACUGCCAAUGCCGGUCCCAAGCCCGGAUGAAAGUGGAGGGGGCGG [A38G A7G]  0.31
27. CCGCCUAACACGGCCAAUGCCGGUCCCAAGCCCGGAUCAAAGUGGAGGGGGCGG [A38C U12G]  0.29
28. CCGCCUAACACUGCCAAUGCCGGCCCCAAGCCCGGAUCAAAGUGGAGGGGGCGG [A38C U24C]  0.26
29. CCGCCUAACACUGCCAAUGCCGGUCCCAAGCCCGGAUCAAAGUGGAUGGGGCGG [A38C G47U]  0.22
30. CCGCCUAACACUGCCAAUGCCGGUCCCAAGCCCGGAUCAAAGUGGAAGGGGCGG [A38C G47A]  0.19
31. CCGCCUAACACUGCCAAUGGCGGUCCCAAGCCCGGAUGAAAGUGGAGGGGGCGG [A38G C20G]  0.19
32. CCGCCUAACACUGCCAAUGCCGGACCCAAGCCCGGAUCAAAGUGGAGGGGGCGG [A38C U24A]  0.16
33. CCGCCUAACACUGCCAAUGCCGGUCCCAAGGCCGGAUGAAAGUGGAGGGGGCGG [A38G C31G]  0.13
34. CCGCCUAACACUGUCAAUGCCGGUCCCAAGCCCGGAUGAAAGUGGAGGGGGCGG [A38G C14U]  0.13
35. CCGCCUAACACUGGCAAUGCCGGUCCCAAGCCCGGAUGAAAGUGGAGGGGGCGG [A38G C14G]  0.13
36. CCGCCUAACACUGCCAAUGCCGGUCCCAAGCCCGGAUCAAAGUGGAGGAGGCGG [A38C G49A]  0.1
37. CCGCCUAACACUGCCAAUGCCGGUCCCAAGCCCGGAUCAAAGUGGAGGUGGCGG [A38C G49U]  0.1
38. CCGCCUAACACUGCCAAUGCCGGUCCCAAGCCCGGAUCAAAGUGGAGAGGGCGG [A38C G48A]  0.09
39. CCGCCUAACACUGCCAAUGCCGGUCCCAAGCCCGGAUCAAAGUGGAGGGGCCGG [A38C G51C]  0.09
40. CCGCCUAACACUGCCAAUGCCGGUCCCAAGCCCGGAUCAAAGUGGAGCGGGCGG [A38C G48C]  0.08
41. CCGCCUAACACUGCCAAUGCCGGUCCCAAGCCCGGAUCAAAGUGGACGGGGCGG [A38C G47C]  0.08
42. CCGCCUUACACUGCCAAUGCCGGUCCCAAGCCCGGAUGAAAGUGGAGGGGGCGG [A38G A7U]  0.08
43. CCGCCUAACACUGCCAAUGCCGGUCCCAAGCCCGGAUCAAAGUGGAGUGGGCGG [A38C G48U]  0.07
44. CCGCCUAACACUGACAAUGCCGGUCCCAAGCCCGGAUGAAAGUGGAGGGGGCGG [A38G C14A]  0.07
45. CCGCCUAACACUGCCAAUGCCGGUCCCAAGCCCGGAUCAAAGUGGAGGCGGCGG [A38C G49C]  0.06
46. CCGCCUCACACUGCCAAUGCCGGUCCCAAGCCCGGAUGAAAGUGGAGGGGGCGG [A38G A7C]  0.06
47. CCGCCUAACACUGCCAAUGCCGGGCCCAAGCCCGGAUCAAAGUGGAGGGGGCGG [A38C U24G]  0.04
48. CCGCCUAACACUGCCAAUGCCGGUCCCAAGACCGGAUGAAAGUGGAGGGGGCGG [A38G C31A]  0.03
